# Assay results reported in ChEMBL document CHEMBL4138279, “Probing the Antiallergic and Anti-inflammatory Activity of Biflavonoids and Dihydroflavonols from Dietes bicolor” (J Nat Prod, 2018).
# Key:
# [1] = Cytotoxicity against rat RBL2H3 cells assessed as cell viability at 400 uM after 24 hrs by MTT assay relative to control; format: cell-based; conditions: RBL-2H3 cells, read-out: Activity
# Summary of the method: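 Viability of RBL-2H3 cells, cultured in DMEM with 10% FBS at 37 °C and 5% CO2, was determined by MTT after exposure to pure compounds at 400 μM. It is expressed as % of untreated control, mean ± SD (n = 3). Viability below 80% was classed as cytotoxic.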
# RBL-2H3 [2] = assay: Antiallergic activity in rat RBL2H3 cells assessed as inhibition of A23187-induced beta hexosaminidase release at 1 uM pretreated for 20 hrs followed by A23187 addition measured after 1 hr by p-NAG substrate based assay relative to control; format: functional
# Summary of the method: (§1)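 Degranulation assay: RBL-2H3 cells were seeded at 2 × 10^4 cells/well overnight and exposed to compounds (1 to 400 μM) for 20 h. They were then activated with calcium ionophore A23187 (1 μM). Released β-hexosaminidase was quantified using p-NAG substrate and expressed as % inhibition relative to A23187 control, mean ± SD (n = 3).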
# RBL-2H3 [3] = assay: Antiallergic activity in rat RBL2H3 cells assessed as inhibition of A23187-induced beta hexosaminidase release at 10 uM pretreated for 20 hrs followed by A23187 addition measured after 1 hr by p-NAG substrate based assay relative to control; format: functional; summary of the method: as §1
# RBL-2H3 [4] = assay: Antiallergic activity in rat RBL2H3 cells assessed as inhibition of A23187-induced beta hexosaminidase release at 100 uM pretreated for 20 hrs followed by A23187 addition measured after 1 hr by p-NAG substrate based assay relative to control; format: functional; summary of the method: as §1
# RBL-2H3 [5] = assay: Antiallergic activity in rat RBL2H3 cells assessed as inhibition of A23187-induced beta hexosaminidase release at 200 uM pretreated for 20 hrs followed by A23187 addition measured after 1 hr by p-NAG substrate based assay relative to control; format: functional; summary of the method: as §1
# RBL-2H3 [6] = assay: Antiallergic activity in rat RBL2H3 cells assessed as inhibition of A23187-induced beta hexosaminidase release at 400 uM pretreated for 20 hrs followed by A23187 addition measured after 1 hr by p-NAG substrate based assay relative to control; format: functional; summary of the method: as §1
# RBL-2H3 [7] = assay: (§2) Antiallergic activity in anti-DNP IgE-sensitized rat RBL2H3 cells assessed as inhibition of DNP-BSA-induced beta hexosaminidase release at 1 uM pretreated for 20 hrs followed by anti-DNP IgE-sensitization for 2 hrs and subsequent DNP-BSA addition measured after 1 hr by p-NAG substrate based assay relative to control; format: functional
# Summary of the method: (§3)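 RBL-2H3 cells in DMEM with 10% FBS at 37 °C and 5% CO2 were seeded at 3 × 10^4 cells/well overnight, then treated 20 h with compounds (1 to 400 μM). Cells were sensitized with anti-DNP IgE (1 μg/mL, at least 2 h) and challenged with DNP-BSA (100 ng/mL) for 1 h. β-Hexosaminidase was read with p-NAG substrate as % inhibition versus antigen control. Mean ± SD, n = 3.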
# RBL-2H3 [8] = assay: as §2, with “at 10” for “at 1”; format: functional; summary of the method: as §3
# RBL-2H3 [9] = assay: as §2, with “at 100” for “at 1”; format: functional; summary of the method: as §3
# RBL-2H3 [10] = assay: as §2, with “at 200” for “at 1”; format: functional; summary of the method: as §3
# RBL-2H3 [11] = assay: as §2, with “at 400” for “at 1”; format: functional; summary of the method: as §3
# Neutrophil [12] = assay: (§4) Anti-inflammatory activity in human neutrophils assessed as inhibition of fMLP/CB-induced superoxide anion generation pretreated for 5 mins followed by cytochalasin B addition for 3 mins and subsequent fMLP stimulation for 10 mins by superoxide dismutase inhibitable reduction of ferricytochrome c based spectrophotometric assay; format: functional, cell-based
# Summary of the method: (§5)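 Human neutrophils isolated from venous blood of healthy adult volunteers (20−30 years), stimulated with fMLF/cytochalasin B. Superoxide anion was measured as ferricytochrome c reduction. Pure compounds were tested at 0.3 to 10 μM. IC50 was taken as the concentration giving 50% inhibition, and single-point values as % inhibition at 10 μM versus fMLF/CB control. Mean ± SEM, n = 3−4.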
# Neutrophil [13] = assay: as §4, with “generation at 10 uM” for “generation”, “assay relative to control” for “assay”; format: functional; summary of the method: as §5
# Neutrophil [14] = assay: Antiinflammatory activity in human neutrophils assessed as inhibition of fMLP/CB-induced elastase release pretreated for 5 mins followed by fMLP/CB stimulation using MeO-Suc-Ala-Ala-Pro-Val-p-nitroanilide as substrate; format: functional, cell-based
# Summary of the method: (§6)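 Elastase release from fMLF/cytochalasin B-activated human neutrophils, isolated from venous blood of healthy volunteers aged 20−30, measured with N-methoxysuccinyl-Ala-Ala-Pro-Val-p-nitroanilide as substrate. Pure compounds were tested at 0.3 to 10 μM. Results are IC50 or % inhibition at 10 μM relative to fMLF/CB control, mean ± SEM (n = 3−4).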
# Neutrophil [15] = assay: Antiinflammatory activity in human neutrophils assessed as inhibition of fMLP/CB-induced elastase release at 10 uM pretreated for 5 mins followed by fMLP/CB stimulation using MeO-Suc-Ala-Ala-Pro-Val-p-nitroanilide as substrate relative to control; format: functional; summary of the method: as §6
# Neutrophil elastase = target: T1, Neutrophil elastase (Homo sapiens, UniProt P08246); assay: Inhibition of human neutrophil elastase using N-Methoxysuccinyl-Ala-Ala-Pro-Val-p-nitroanilid as substrate measured after 1 hr
# T1 sequence (P08246 whole entry): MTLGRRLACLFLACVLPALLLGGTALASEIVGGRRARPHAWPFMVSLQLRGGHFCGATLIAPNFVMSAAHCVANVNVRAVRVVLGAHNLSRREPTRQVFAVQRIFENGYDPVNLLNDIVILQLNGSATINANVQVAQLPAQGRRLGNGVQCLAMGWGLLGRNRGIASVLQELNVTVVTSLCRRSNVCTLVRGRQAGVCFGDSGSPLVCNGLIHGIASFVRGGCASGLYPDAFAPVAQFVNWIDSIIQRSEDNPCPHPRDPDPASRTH
# RBL-2H3 [16] = assay: Antiallergic activity in rat RBL2H3 cells assessed as inhibition of A23187-induced beta hexosaminidase release at 10 nM pretreated for 20 hrs followed by A23187 addition measured after 1 hr by p-NAG substrate based assay relative to control; format: functional
# RBL-2H3 [17] = assay: as §2, with “10 nM” for “1 uM”; format: functional
# RBL-2H3 [18] = assay: Antiallergic activity in anti-DNP IgE-sensitized rat RBL2H3 cells assessed as inhibition of DNP-BSA-induced beta hexosaminidase release pretreated for 10 mins followed by DNP-BSA addition measured after 10 mins by p-NAG substrate based assay; format: functional, cell-based
IC50 (Neutrophil [12]),IC50 (Neutrophil [14]),IC50 (Neutrophil elastase),SMILES,"viability at 24 h, 400 µM [1]",inhibition at 1 µM (RBL-2H3 [2]),inhibition at 10 µM (RBL-2H3 [3]),inhibition at 100 µM (RBL-2H3 [4]),inhibition at 200 µM (RBL-2H3 [5]),inhibition at 400 µM (RBL-2H3 [6]),inhibition at 1 µM (RBL-2H3 [7]),inhibition at 10 µM (RBL-2H3 [8]),inhibition at 100 µM (RBL-2H3 [9]),inhibition at 200 µM (RBL-2H3 [10]),inhibition at 400 µM (RBL-2H3 [11]),inhibition at 10 µM (Neutrophil [13]),inhibition at 10 µM (Neutrophil [15]),inhibition at 0.01 µM (RBL-2H3 [16]),inhibition at 0.01 µM (RBL-2H3 [17]),IC50 (RBL-2H3 [18])
1.01 µM,0.45 µM,1.33 µM,O=c1cc(-c2ccc(O)c(-c3c(O)cc4oc(-c5ccc(O)cc5)cc(=O)c4c3O)c2)oc2cc(O)cc(O)c12 [ROBUSTAFLAVONE],92.3%,2.3%,5.3%,6%,2.7%,45.3%,4%,3%,2.7%,3%,49%,105%,103%,,,
,,,C[C@@H]1C[C@H]2[C@@H]3CCC4=CC(=O)C=C[C@]4(C)[C@@]3(F)[C@@H](O)C[C@]2(C)[C@@]1(O)C(=O)CO [DEXAMETHASONE],,,,,,,,,,,,,,80.7%,79.7%,
,,,COc1cc(OC)c2c(c1)O[C@H](c1ccccc1)[C@@H](O)C2=O (relative stereo),,,,,,,,,,,,,,,,> 100 µM
> 10 µM,> 10 µM,,COc1cc(O)c2c(=O)c(-c3ccc(O)c(OC)c3)coc2c1,69%,0.3%,1.7%,23.7%,22.7%,,2.3%,1.3%,9%,18%,,48.9%,27.1%,,,> 100 µM
,,,COc1c(O)cc(O)c2c1O[C@H](c1ccccc1)[C@@H](O)C2=O,,,,,,,,,,,,,,,,> 100 µM
1.25 µM,3.44 µM,,O=c1cc(N2CCOCC2)oc2c(-c3ccccc3)cccc12 [LY-294002],,,,,,,,,,,,96.5%,71.5%,,,
,,,COc1c2c(cc3c1C(=O)[C@H](O)[C@@H](c1ccccc1)O3)OCO2 (relative stereo),,,,,,,,,,,,,,,,> 100 µM
1.01 µM,0.75 µM,1.27 µM,O=c1cc(-c2ccc(O)c(-c3c(O)cc(O)c4c(=O)cc(-c5ccc(O)cc5)oc34)c2)oc2cc(O)cc(O)c12 [AMENTOFLAVONE],97.7%,2%,6.7%,0%,3.3%,42.3%,4.7%,1.3%,2.7%,7.7%,50%,104%,108%,,,
